Assay results as given in ChEMBL document CHEMBL3232808, “Synthesis, biological evaluation, and structure-activity relationships of potent noncovalent and nonpeptidic cruzain inhibitors as anti-Trypanosoma cruzi agents” (J Med Chem, 2014).

Legend:
[1] = target: Cruzipain (Trypanosoma cruzi) (UniProt P25779); assay: Inhibition of Trypanosoma cruzi cruzaine expressed in Escherichia coli SG13009 using Z-FR-AMC as substrate at 100 uM after 5 mins
Cruzipain [2] = target: T1, Cruzipain (Trypanosoma cruzi, UniProt P25779); assay: Inhibition of Trypanosoma cruzi cruzaine expressed in Escherichia coli SG13009 using Z-FR-AMC as substrate after 5 mins
T1 sequence (P25779 whole entry): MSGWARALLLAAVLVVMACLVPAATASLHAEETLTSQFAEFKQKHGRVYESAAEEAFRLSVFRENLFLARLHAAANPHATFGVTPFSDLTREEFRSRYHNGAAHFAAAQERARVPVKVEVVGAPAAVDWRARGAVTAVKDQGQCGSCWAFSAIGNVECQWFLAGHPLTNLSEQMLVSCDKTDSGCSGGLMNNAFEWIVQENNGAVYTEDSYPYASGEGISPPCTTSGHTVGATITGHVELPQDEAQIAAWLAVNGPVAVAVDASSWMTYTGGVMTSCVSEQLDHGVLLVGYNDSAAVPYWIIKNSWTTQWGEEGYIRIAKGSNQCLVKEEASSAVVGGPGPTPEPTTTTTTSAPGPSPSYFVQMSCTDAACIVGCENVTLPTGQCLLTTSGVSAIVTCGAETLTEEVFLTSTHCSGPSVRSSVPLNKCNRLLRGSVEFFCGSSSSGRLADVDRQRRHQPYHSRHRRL

Trypanosoma cruzi [3] = assay: Antitrypanosomal activity against amastigote stage of lacZ expressing Trypanosoma cruzi Tulahuen after 72 hrs; type: functional, organism-based
Method in brief: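 Human fibroblasts seeded 2×10^3/well in RPMI 1640 without phenol red, overnight; β-galactosidase-expressing trypomastigotes added 1.0×10^4/well. After 24 h, compounds (DMSO stocks diluted in medium) added in serial dilutions 300 to 0.4 μM, triplicate; 72 h incubation. CPRG with Nonidet P-40 (0.1% final) added, absorbance 570 nm; IC50 from curve fitting; benznidazole positive, untreated negative controls; ≥3 experiments.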

Mus musculus [4] = assay: Acute toxicity in BALB/c mouse at 20, 30, 50 and 50 mg/kg, ip administered at 0, 2, 4, 6 hrs respectively and measured after last dose; type: organism-based; parameters: dose 50 mg/kg, route intraperitoneal; settings: in vivo
Method in brief: (§1)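 One female BALB/c mouse (18–20 g) per compound. Stock diluted to 5 mg/mL in sterile distilled water, given ip as cumulative doses over 6 h (20, 30, 50, 50 mg/kg at 0, 2, 4, 6 h; total 150 mg/kg). Mice observed 48 h for acute toxicity signs (chill, thirst) or death, then euthanized.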

Mus musculus [5] = assay: Acute toxicity in BALB/c mouse assessed as mortality incidence at 20, 30, 50 and 50 mg/kg, ip administered at 0, 2, 4, 6 hrs respectively and measured after 48 hrs post last dose; type: organism-based; parameters: dose 50 mg/kg, route intraperitoneal; settings: in vivo; method in brief: as §1
Mus musculus [6] = assay: Acute toxicity in BALB/c mouse at 20, 30, 50 and 50 mg/kg, ip administered at 0, 2, 4, 6 hrs respectively and measured after 24 hrs post last dose; type: organism-based; parameters: dose 50 mg/kg, route intraperitoneal; settings: in vivo
Cruzipain [7] = target: T1, Cruzipain; assay: Competitive inhibition of Trypanosoma cruzi cruzaine expressed in Escherichia coli SG13009 using Z-FR-AMC as substrate by Lineweaver-Burk plot analysis
Method in brief: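 Mechanism study: eight Z-FR-AMC concentrations crossed with four inhibitor concentrations, each in triplicate, with 1.5 nM cruzain in 0.1 M sodium acetate pH 5.5, 5 mM DTT, 0.01% Triton X-100; 5 min initial rates; kinetic parameters obtained with an enzyme kinetics module.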

Trypanosoma cruzi [8] = assay: Ratio of benznidazole IC50 to compound IC50 for amastigote stage of lacZ expressing Trypanosoma cruzi Tulahuen; type: functional
Method in brief: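 Human fibroblasts (2×10^3/well) were seeded overnight in phenol-red-free RPMI 1640, then infected with β-galactosidase-expressing Tulahuen trypomastigotes (1.0×10^4/well). After 24 h, compounds (DMSO stocks) were added as serial dilutions from 300 to 0.4 μM, each in triplicate. After 72 h, CPRG with 0.1% Nonidet P-40 was added and A570 read. Benznidazole was run alongside as standard. IC50s are means of ≥3 experiments.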

Sequence of Cruzipain (Trypanosoma cruzi) (P25779 123-467 limits assumed): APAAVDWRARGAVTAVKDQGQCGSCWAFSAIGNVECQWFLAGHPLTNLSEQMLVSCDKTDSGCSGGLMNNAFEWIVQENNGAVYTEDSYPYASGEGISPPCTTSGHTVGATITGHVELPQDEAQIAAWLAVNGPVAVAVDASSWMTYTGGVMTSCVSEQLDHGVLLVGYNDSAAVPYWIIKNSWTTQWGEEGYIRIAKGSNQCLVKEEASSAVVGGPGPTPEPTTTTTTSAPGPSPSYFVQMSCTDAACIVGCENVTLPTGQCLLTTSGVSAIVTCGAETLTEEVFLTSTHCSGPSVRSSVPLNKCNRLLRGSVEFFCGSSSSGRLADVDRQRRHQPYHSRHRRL

Row | SMILES | inhibition [1] [%] | IC50 (Cruzipain [2]) [µM] | IC50 (Trypanosoma cruzi [3]) [µM] | also measured
1 | O=C(COc1ccc2ccccc2c1)NCCC(=O)Nc1ccccc1O | 14 |  |  | 
2 | O=C(CSc1ccccc1)NCCc1nc2ccccc2[nH]1 | 66 | 38.4 | > 100 | Activity (Mus musculus [4]): Toxic; Activity (Mus musculus [5]): Non-toxic; Activity (Mus musculus [6]): Non-toxic
3 | CC(=O)Nc1ccccc1OCC(=O)NCCc1nc2ccccc2[nH]1 | 25 |  |  | 
4 | O=C(COc1ccc2ccccc2c1)NCCc1cnc[nH]1 | 7 |  |  | 
5 | O=C(COc1ccc2ccccc2c1Br)NCCc1nc2cc(Cl)ccc2[nH]1 | 90 | 0.6 |  | 
6 | Cc1ccccc1OCCNCCc1nc2ccccc2[nH]1 | 8 |  |  | 
7 | COc1ccc2[nH]c(CCNC(=O)COc3ccc4ccccc4c3Br)nc2c1 | 93 | 0.54 |  | 
8 | O=C(COc1ccc(Br)cc1)NCCc1nc2ccccc2[nH]1 | 96 | 2.7 | 6.7 | Activity (Mus musculus [4]): Toxic; Activity (Mus musculus [5]): Non-toxic; Activity (Mus musculus [6]): Non-toxic
9 | N#Cc1ccccc1OCC(=O)NCCc1nc2ccccc2[nH]1 | 81 | 65.1 | 6.5 | Activity (Mus musculus [4]): Toxic; Activity (Mus musculus [5]): Non-toxic; Activity (Mus musculus [6]): Non-toxic
10 | O=C(COc1ccccc1Br)NCCN1CCCCC1 | 1 |  |  | 
11 | C=CCCn1c(CCNC(=O)COc2ccccc2Cl)nc2ccccc21 | 89 | 23.9 | 11.1 | 
12 | O=C(COc1ccc2ccccc2c1)NCCc1nc2ccccc2o1 | 22 |  |  | 
13 | Cc1cc(C)c(C#N)c(SCCNC(=O)COc2ccccc2C)n1 | 13 |  |  | 
14 | Cc1ccccc1OCC(=O)NCCN1CCCCC1 | 3 |  |  | 
15 | O=C(COc1ccc2ccccc2c1)NCCc1nc2ccccc2[nH]1 | 90 | 3 | 46.1 | 
16 | Cc1ccc2[nH]c(CCNC(=O)COc3ccc4ccccc4c3Br)nc2c1 | 97 | 0.62 |  | 
17 | O=C(COc1ccc2ccccc2c1Br)NCCc1c[nH]c2ccccc12 | 2 |  |  | 
18 | O=C(COc1ccc2ccccc2c1CO)NCCc1nc2ccccc2[nH]1 | 80 | 12.7 |  | 
19 | O=C(COc1ccccc1I)NCCc1nc2ccccc2[nH]1 | 96 | 1.6 | > 100 | Activity (Mus musculus [4]): Toxic; Activity (Mus musculus [5]): Toxic; Activity (Mus musculus [6]): Non-toxic
20 | Cc1ccccc1OCC(=O)NCCc1nc2ccccc2[nH]1 | 88 | 4.1 | 2.8 | Activity (Mus musculus [4]): Toxic; Activity (Mus musculus [5]): Non-toxic; Activity (Mus musculus [6]): Non-toxic
21 | O=C(CCc1ccccc1Br)NCCc1nc2ccccc2[nH]1 | 51 | 77.5 | 34.6 | 
22 | O=C(COc1cccc(Br)c1)NCCc1nc2ccccc2[nH]1 | 96 | 0.8 | > 100 | Activity (Mus musculus [4]): Toxic; Activity (Mus musculus [5]): Non-toxic; Activity (Mus musculus [6]): Non-toxic
23 | O=C(COc1ccccc1F)NCCc1nc2ccccc2[nH]1 | 92 | 5.3 | > 100 | Activity (Mus musculus [4]): Toxic; Activity (Mus musculus [5]): Non-toxic; Activity (Mus musculus [6]): Non-toxic
24 | O=C(CCc1ccccc1Br)NCCN1CCCCC1 | 7 |  |  | 
25 | O=C(COc1ccccc1Cl)NCCc1cnc[nH]1 | 14 |  |  | 

Continued, in another order:

Row | inhibition [1] [%] | IC50 (Cruzipain [2]) [µM] | IC50 (Trypanosoma cruzi [3]) [µM] | SMILES | also measured
26 | 93 | 13.2 | 7.9 | O=C(COc1ccccc1[N+](=O)[O-])NCCc1nc2ccccc2[nH]1 | 
27 | 8 |  |  | Cc1ccccc1OCC(=O)NCCC(=O)O | 
28 |  |  | 4.8 | O=C(Cn1ccnc1[N+](=O)[O-])NCc1ccccc1 [BENZNIDAZOLE] | 
29 | 25 |  |  | O=C(CCOc1ccccc1)NCCc1nc2ccccc2[nH]1 | 
30 | 8 |  |  | Cc1ccccc1OCC(=O)NCCC(=O)NCc1ccccc1 | 
31 | 47 |  |  | CC(=O)n1c(CCNC(=O)COc2ccccc2[N+](=O)[O-])nc2ccccc21 | 
32 | 80 | 13.5 |  | O=Cc1c(OCC(=O)NCCc2nc3ccccc3[nH]2)ccc2ccccc12 | 
33 | 92 | 3 | > 100 | O=C(COc1ccccc1Cl)NCCc1nc2ccccc2[nH]1 | 
34 | 43 |  |  | Nc1ccccc1OCC(=O)NCCc1nc2ccccc2[nH]1 | 
35 | 33 |  | 2.9 | Cc1ccccc1OCC(=O)NCCc1nc2ccccc2o1 | 
36 | 5 |  |  | Cc1ccccc1OCC(=O)NCCc1c[nH]c2ccccc12 | 
37 | 88 |  |  | O=C(COc1ccccc1)NCCc1nc2ccccc2[nH]1 | 
38 | 51 | 8.2 |  | O=C(COc1ccc2ccccc2c1O)NCCc1nc2ccccc2[nH]1 | 
39 | 84 | 9.9 | 5.3 | CC(=O)n1c(CCNC(=O)COc2ccc(Br)cc2)nc2ccccc21 | 
40 | 84 | 5.2 | > 100 | O=C(COc1cccc2ccccc12)NCCc1nc2ccccc2[nH]1 | 
41 | 92 | 0.21 | 16.2 | O=C(COc1ccc2ccccc2c1Br)NCCc1nc2ccccc2[nH]1 | Ki (Cruzipain [7]): 0.082 µM
42 | 4 |  |  | Nc1ccccc1NC(=O)CCNC(=O)COc1ccccc1[N+](=O)[O-] | 
43 | 89 | 0.8 | 1.6 | O=C(COc1ccccc1Br)NCCc1nc2ccccc2[nH]1 | Ratio IC50 (Trypanosoma cruzi [8]): 3
44 | 2 |  |  | Cc1ccccc1OCC(=O)NCCC(=O)Nc1ccccc1O | 
45 | 4 |  |  | Cc1ccccc1OCC(=O)NCCC(=O)Nc1ccccc1 | 
